Source: PubChem
PfGluPho inh: PfG6PD (Plasmodium falciparum) enzyme inhibition | hit rate 0.78% among 350,000 | PfGluPho enzyme, NADPH resazurin-diaphorase fluorescence | inhibition, % at 20 µM;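 active = inhibition reaching at least a set limit at 20 µM in the primary screen, cut at about 59% in these data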;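 also: 0% = DMSO wells with substrate and 100% = DMSO wells lacking glucose-6-phosphate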
M18AAP inhibitor: PfM18AAP enzyme inhibition | recombinant PfM18AAP, H-Glu-NHMec fluorogenic cleavage | inhibition, % at 7.35 µM | hit rate 1.2% among 290,000 | AID 1822;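 active = inhibition above the campaign mean inhibition over all tested compounds plus 3 SD, cut at about 28% in these data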;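 also: 0% = plate median of test compound wells and 100% = 2 mM ZnCl2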
Neddyl block: inhibitors of human cullin neddylation. P61081+Q13564. TR-FRET cullin neddylation, biochemical. inhibition, % at 25 µM. hit rate 0.58% among 360,000. AID 651699; in the data active = inhibition above about 36%
Target sequence (P61081 whole entry, looked up): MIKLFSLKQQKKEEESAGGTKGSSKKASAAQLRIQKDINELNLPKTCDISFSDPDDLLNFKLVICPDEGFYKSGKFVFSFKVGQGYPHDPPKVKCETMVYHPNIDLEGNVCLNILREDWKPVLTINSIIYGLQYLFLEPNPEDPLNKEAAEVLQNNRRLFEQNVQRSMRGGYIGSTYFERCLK
Target sequence (Q13564 whole entry, looked up): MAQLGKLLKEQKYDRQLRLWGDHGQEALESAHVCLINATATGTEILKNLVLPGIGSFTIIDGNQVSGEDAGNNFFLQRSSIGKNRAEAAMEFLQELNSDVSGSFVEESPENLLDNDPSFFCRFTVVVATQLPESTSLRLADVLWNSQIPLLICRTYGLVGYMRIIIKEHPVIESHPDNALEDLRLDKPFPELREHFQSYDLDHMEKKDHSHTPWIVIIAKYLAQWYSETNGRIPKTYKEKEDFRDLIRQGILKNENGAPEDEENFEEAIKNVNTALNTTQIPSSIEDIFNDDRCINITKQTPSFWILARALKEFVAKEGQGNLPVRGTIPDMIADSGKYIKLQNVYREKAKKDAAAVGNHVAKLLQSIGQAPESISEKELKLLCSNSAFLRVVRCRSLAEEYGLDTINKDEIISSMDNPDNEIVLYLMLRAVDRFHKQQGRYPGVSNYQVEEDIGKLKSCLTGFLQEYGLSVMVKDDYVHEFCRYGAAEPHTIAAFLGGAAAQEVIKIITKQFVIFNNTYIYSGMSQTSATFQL
HKDC1 inhibitor: HKDC1 (human) hexokinase inhibition; recombinant HKDC1, G6PDH/diaphorase resazurin coupled fluorescence; inhibition, % at 20 µM; hit rate 0.16% among 340,000; AID 493160;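 active = inhibition above about 35% when tested at 20 µM, limit read from the data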;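 also: plate controls were DMSO wells with enzyme for no effect and DMSO wells lacking enzyme for full effect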
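Assay system: in-house recombinant HK5 (HKDC1) enzyme. Input: HKDC1 at 5 µg/mL. Medium: Tris pH 8.0 buffer with MgCl2, Tween-20, BSA, BME. Dosing: single 20 µM dose. Schedule: 90 min reaction incubation at room temperature, dark. Signal: resazurin-to-resorufin fluorescence via G6PDH and diaphorase coupling, 525/613 nm. Controls: DMSO-enzyme wells negative, buffer-substituted wells positive.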
Neddyl inh conf: confirmation of human cullin neddylation inhibitors. calls only at 25 µM. hit rate 13% among 1,800. TR-FRET cullin neddylation biochemical assay. shares compounds with Neddyl block; in the data active = inhibition above about 40%;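 also: neddylation substrate is the cullin 1 ring ligase complex with SKP2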
Active calls of the source: *; i = inactive; x = not tested or not shown; + = active, no number; ! = a repeat was not active. Shown are actives, neighbours in structure and some others; about 2.2% of the full set was active somewhere.

SMILES	PfGluPho inh	M18AAP inhibitor	Neddyl block	HKDC1 inhibitor	Neddyl inh conf
C[C@@H]1CN([C@@H](C)CO)S(=O)(=O)c2ccc(Br)cc2O[C@@H]1CN(C)S(=O)(=O)c1cn(C)cn1	10.7	x	-2.3	x	x
CCN(CC)C(=O)CSc1ncccc1-c1nc2ccccc2[nH]1	15.9	-13.1	42.6*	-1.2	i
COc1ccc(CSc2nncn2N)cc1Br	-5.9	5.6	2.5	-5.0	x
COc1cccc(/C=C/C(=O)OCC(=O)NCC2CCCCC2)c1OC	-20.5	x	30.5*	3.3	i
CCCCc1c(O)n2c(nc3ccccc32)[nH]c1=O	1.3	-2.3	60.0*	1.2	+
O=C(N/N=C/c1ccc(N2CCOCC2)cc1)c1ccc(O)cc1	13.6	11.9	31.9	-4.8	x
Cn1c(N/N=C/c2cccs2)nc2c1c(=O)n(Cc1ccccc1)c(=O)n2C	22.2	12.0	38.8*	-7.8	i
O=C(COC(=O)Cc1ccc(Br)cc1)NCc1ccc2c(c1)OCO2	-0.7	x	8.1	3.9	x
CC(C)c1ccc(C2CC(=O)N3CN(C)CSC3=C2C#N)cc1 (stereo not given)	86.5*	17.8	-5.7	27.1	x
CCCCCC(=O)N/N=C/c1ccc(N(C)C)cc1	12.7	8.6	42.5*	-1.7	x
COc1ccc(C(=O)CC(c2ccccc2)C2C(=O)CCCC2=O)cc1 (stereo not given)	-9.4	30.9*	-1.5	-4.4	x
COCCCNC(=S)N(CCO)Cc1cc2cc3c(cc2[nH]c1=O)OCCO3	10.1	1.1	32.3	-1.5	x
COc1ccc2ccc(=O)oc2c1CC(=O)C(C)C	-3.9	x	44.0*	-2.4	i
CSCCC(NC(=O)c1ccccc1Cl)C(=O)N1CCN(C(c2ccccc2)c2ccccc2)CC1 (stereo not given)	-8.7	11.3	4.2	10.3	x
CC1(C)Nc2ccccc2C(=O)N1NC(=O)c1ccccc1	-15.0	4.1	39.3*	2.5	i
Nc1ncnc2c1ncn2[C@@H]1O[C@H](COS(=O)(=O)O)[C@@H](O)[C@H]1O	0.7	x	69.4*	-5.4	x
CCCCc1c(C)[nH]c2nc3ccccc3n2c1=O	-14.5	5.0	x	6.8	x
CC(C)CC[n+]1ccn(-c2nc3ccccc3nc2[N-]S(=O)(=O)c2ccccc2)c1	24.6	5.4	45.3*	-10.9	i
OC(Cc1ccnc2ccccc12)C(Cl)(Cl)Cl (stereo not given)	5.0	x	-5.1	-5.2	x
O=C(Nc1cc(S(=O)(=O)N2CCOCC2)ccc1Cl)c1cc([N+](=O)[O-])ccc1Cl	8.9	x	-38.2	-1.2	x
COc1ccc(/C=C/C(=O)OCC(=O)NC2CCCCCCC2)cc1	-6.1	x	1.8	-3.5	x
CCc1nnc(NC(=O)c2ccc(-c3ccccc3F)o2)s1	25.4	4.4	42.3*	-6.2	i
Cc1ccc(-n2c(N)c(C(=O)N3CCOCC3)sc2=S)cc1	53.0	13.1	-23.5	-13.8	x
COc1ccc(C[C@H]2c3cc(O)c(OC)cc3CC[N+]2(C)[O-])cc1O (stereo not given in full)	19.4	x	46.1*	3.6	+
CCCC(=O)N1CCN(c2nc(CC(C)C)c3c(c2C#N)CCC3)CC1	-0.7	0.1	38.2*	-0.9	i
SMILES	PfGluPho inh	M18AAP inhibitor	Neddyl block	HKDC1 inhibitor	Neddyl inh conf
O=C(NCCc1ccccc1)C(c1ccc(F)cc1)N(C(=O)c1csnn1)C1CC1 (stereo not given)	-5.5	-1.2	4.9	-3.4	x
Cc1ccc(NS(=O)(=O)c2cccc(C(=O)N/N=C/c3ccc4c(c3)OCCO4)c2)c(C)c1	8.4	3.2	49.0*	-9.0	i
COc1ccc(-c2cc(C(=O)Nc3ccc(OC)c(OC)c3)no2)cc1	-3.8	-4.1	40.2*	-5.0	i
O=C1CCC(C(=O)Nc2cccc(S(=O)(=O)Nc3ccccc3F)c2)=NN1	92.2*	x	-2.5	-37.3	x
COc1ccc(-c2nc3nc(C)c(Cc4ccccc4)c(=O)n3[nH]2)cc1	-5.2	2.9	45.9*	2.4	x
CCC(C)[C@H](NS(=O)(=O)c1ccc(C)cc1)C(=O)N1CCC(C(=O)N2CCC(C(=O)OC)CC2)CC1 (stereo not given in full)	0.6	-4.0	5.5	-2.9	x
Cc1nc(=S)n(-c2ccccc2)[nH]1	40.8	2.6	0.5	-6.3	x
Cc1noc(C)c1S(=O)(=O)Nc1ccc2c(c1)C(=O)N([C@H](C)CO)C[C@H](C)[C@@H](CN(C)Cc1ccc(C(=O)O)cc1)O2	9.2	x	-6.4	2.0	x
CCN(CC)CCn1c2ccccc2c2nc3ccccc3nc21	7.8	-2.7	0.5	1.2	x
O=[N+]([O-])c1ccc(NN=Cc2cccc(O)c2)nc1	31.2	x	-35.5	-0.9	x
O=C(CSc1nnnn1-c1cccc(F)c1)NC1CC1	-17.1	x	-6.8	-12.6	x
COc1cc(/C=C/C(=O)OCC(=O)N2CCN(S(=O)(=O)c3ccc(C)cc3C)CC2)ccc1O	4.5	8.0	47.5*	-6.3	i
CC1CCCCN1C(=S)Nc1ccc(S(=O)(=O)N2CCCCC2)cc1 (stereo not given)	-2.3	x	15.3	x	x
Cc1cccc(-n2ncc3c(NCCCO)ncnc32)c1	13.7	5.2	38.9*	-1.6	i
CC(=O)Oc1ccc(-c2ccc(C(=O)OCC(=O)N(C)CC(=O)Nc3ccccc3Cl)cc2)cc1	15.8	4.1	55.6*	-2.8	i
Nc1ncnc2c1ncn2[C@@H]1O[C@H](COP(=O)(O)OP(=O)(O)OP(=O)(O)O)[C@@H](O)[C@H]1O	-7.3	x	79.6*	-3.8	x
OC1CCCN(Cc2c3ccccc3cc3ccccc23)C1 (stereo not given)	-6.4	-33.9	49.7*	2.7	+
O=C(CCN1C(=O)S/C(=C/c2ccc(F)cc2)C1=O)Nc1ccc(O)c(C(=O)O)c1	-33.1	8.1	44.0*	2.0	i
CCCC(C(=O)NC1CCCC1)N(CC1CCCO1)C(=O)c1snc(C(N)=O)c1N (stereo not given)	4.0	-9.0	41.0*	-6.4	i
COCCCNC(=S)N/N=C/c1ccc(O)cc1	-6.6	9.4	-4.2	-1.7	x
CCOC(=O)[C@]12CCC=C1N(Cc1ccco1)C(=O)[C@H](CC(=O)NCc1cccs1)C2	x	x	-1.2	x	x
O=c1nc(N/N=C/c2ccccn2)cn[nH]1	-28.6	48.8*	-17.2	-9.0	x
Cc1cc(-c2nn(-c3ccccc3)cc2/C=C2\SC(N)=NC2=O)ccc1OC(C)C	-14.1	-6.0	47.7*	4.9	i
CCOC(=O)C1C(=O)C=C(c2cccs2)CC1c1ccccc1C (stereo not given)	-17.0	4.0	-12.7	6.6	x
CC(=O)N1c2ccccc2Sc2ccc3ccccc3c21	24.6	x	-36.7	x	x
OC(CN1CCC(Cc2ccccc2)CC1)c1ccccc1 (stereo not given)	-13.0	-1.5	2.0	-2.9	x
COC(=O)CC1(C(=O)OC)Oc2ccccc2C(=O)N1c1ccc(F)cc1F (stereo not given)	-15.4	x	2.8	2.0	x
O=C(O)c1ccccc1NS(=O)(=O)c1cccc(C(F)(F)F)c1	-15.9	2.9	4.8	11.6	x
Cc1ccc(S(=O)(=O)N2CCC(C(=O)N3CCC3)CC2)cc1	-6.9	-7.0	3.0	1.3	x
